Only some compounds are listed: those with a hit (about 4.2% of all), similar ones and a draw of the others.
AI-2 QS modul = modulates the Vibrio harveyi AI-2 quorum sensing system | AID 2094 | Vibrio harveyi JMH597 AI-2 luminescence/OD600 ratio, 9 h; hits give low values; strain lacks LuxN and CqsS sensors; 0 = neutral-control median | activity change, % at 7.5 µM | 300,000 tested, 0.4% active; in the data active = activity change below about -75%, passing the limit was not always enough;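 note: luminescence divided by OD600 gain over 9 h not by final OD600 alone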
KCC2 mod = KCC2 (human) Cl- transport modulation; 190,000 tested, 2.2% active; KCC2 cells, thallium flux FluoZin-2 fluorescence; AID 1456; Q9H2X9; B-score of Tl+ flux slope (higher = more flux/activation; lower = inhibition) at 10 µM;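 active = thallium flux slope and its plate-corrected score both differing from the plate sample mean at a set confidence after two filtering rounds, in either direction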;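 note: slope of fluorescence scaled to starting intensity during 10 to 20 s after thallium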
Mot1-301 SUMO = SUMOylation pathway inhibition by Mot1-301 growth rescue; growth rescue, % at 18.8 µM; S. cerevisiae Mot1-301 growth rescue, ATP luminescence, 38.5C; percent above DMSO median, 100 means doubled; 320,000 tested, 1% active; AID 2716;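 active = every valid replicate shows activation above 250% relative to neutral control wells; inactive = the rest, any valid replicate at or below 250%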
KCNQ1 act = potentiators or activators of human KCNQ1 potassium channel. AID 2648. CHO-K1 KCNQ1, thallium flux FluxOR fluorescence; hits give high values. P51787. B-score at 10 µM. 310,000 tested, 0.35% active;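 active = fluorescence ratio B-score, a plate-corrected score, at least three library SD, with initial intensity B-score within 5 SD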
Target sequence (P51787 whole entry, looked up): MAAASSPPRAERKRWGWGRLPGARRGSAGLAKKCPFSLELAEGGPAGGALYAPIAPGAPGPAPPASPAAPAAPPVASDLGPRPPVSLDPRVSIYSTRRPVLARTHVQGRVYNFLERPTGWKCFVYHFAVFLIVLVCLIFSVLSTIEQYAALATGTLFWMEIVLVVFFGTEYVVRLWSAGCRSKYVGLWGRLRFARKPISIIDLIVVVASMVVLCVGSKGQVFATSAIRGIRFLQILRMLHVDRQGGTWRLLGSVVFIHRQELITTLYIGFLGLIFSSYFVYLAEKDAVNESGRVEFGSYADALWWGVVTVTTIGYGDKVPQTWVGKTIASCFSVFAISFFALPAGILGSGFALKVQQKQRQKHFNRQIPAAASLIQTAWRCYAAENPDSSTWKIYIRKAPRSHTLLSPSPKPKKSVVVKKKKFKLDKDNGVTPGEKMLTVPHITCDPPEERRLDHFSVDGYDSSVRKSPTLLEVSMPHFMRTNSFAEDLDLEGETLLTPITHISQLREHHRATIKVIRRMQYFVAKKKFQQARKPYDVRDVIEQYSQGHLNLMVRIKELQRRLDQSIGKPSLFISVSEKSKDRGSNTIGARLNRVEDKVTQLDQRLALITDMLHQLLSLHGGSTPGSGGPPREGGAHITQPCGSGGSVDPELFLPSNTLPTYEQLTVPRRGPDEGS
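Test system: CHO-K1 cells stably expressing KCNQ1 / Medium: assay buffer / Also added: depolarizing K+/Tl+ stimulus, K2SO4 and Tl2SO4 each 12.5 mM in 5x stock / Incubation: 90 min dye loading and 20 min compound exposure, both at room temperature / Signal: thallium influx via FluxOR fluorescence, kinetic imaging / Evaluation: B score of baseline-normalized fluorescence ratio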
KCNQ1 inh = inhibitors of human KCNQ1 potassium channel | P51787 | CHO-K1 KCNQ1, FluxOR thallium flux fluorescence; hits give high values | B-score at 10 µM | 310,000 tested, 1.3% active;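 active = compounds whose thallium flux B-score, printed positive for inhibition, exceeds three library SD while starting fluorescence stays within three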;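 note: channel opened by potassium depolarization with thallium stimulus after 20 min compound exposure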
hERG protect = shields human hERG channel from block by proarrhythmic agents; Q12809; CHO-hERG, FluxOR thallium flux, dofetilide IC70 present; activation (rescue from dofetilide block), less the hit threshold, % at 10 µM; 310,000 tested, 0.51% active;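 active = activation above the mean of controls blocked by dofetilide plus 5 SD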;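 note: thallium influx through hERG after potassium depolarization seen as dye fluorescence rise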
Of the large screens only hits and unclear results are named; the others gave an inactive call; ! = not active in a repeat.

CCCc1nc(NCCO)c(C#N)c2c1CCCC2	none
CCOc1ccccc1NC(=O)C(c1ccccc1)N1CCN(C(=O)c2ccco2)CC1 (stereo not drawn)	none (no result: AI-2 QS modul, KCC2 mod, KCNQ1 act, KCNQ1 inh, hERG protect)
O=C(COC(=O)c1ccccc1O)Nc1cccnc1Cl	none
COc1ccc(CC2=CC(=O)c3ccccc3C2=O)cc1	KCNQ1 inh 8 (no result: KCC2 mod)
Oc1oc(-c2ccccc2)nc1C=Nc1ccccc1	none
COC(=O)C1=C(C)NC2=C(C(=O)CCC2)C1c1ccsc1 (stereo not drawn)	none (no result: Mot1-301 SUMO)
CN(C)c1ccc(/C=C(/C(=O)c2ccc(Cl)cc2Cl)n2cncn2)cc1	Mot1-301 SUMO 308
O=c1[nH]c(-c2ccc(F)cc2)nc2c1sc(=S)n2-c1ccccc1	Mot1-301 SUMO 966
O=C(CNC(=O)c1sc2ccccc2c1Cl)NC1CC1	none (no result: KCC2 mod)
CCOC(=O)/C(=C/C=C1\Sc2ccccc2N1CC)C(C)=O	none
CCOC(=O)c1c(C)[nH]c(C(=O)N/N=C/c2cc([N+](=O)[O-])ccc2O)c1C	KCNQ1 inh 9 (no result: KCC2 mod)
CC(C)(C)n1nnnc1C(c1cc2cc3c(cc2[nH]c1=O)OCCO3)N1CCSCC1 (stereo not drawn)	KCNQ1 act 22, hERG protect 9.2
Cc1cccc(NC(=O)CSc2nnc(NC(=O)CN3CCCCC3)s2)c1	none
COc1ccc(CSCCNC(=S)Nc2ccccc2)cc1Cl	none
COc1ccc(NC(=O)CNC(=O)C2CCCCC2)cc1OC	none (no result: AI-2 QS modul, KCC2 mod, KCNQ1 act, KCNQ1 inh, hERG protect)
COc1cccc(CNC(=O)C2CCC(=O)N(C3CC3)C2)c1OC (stereo not drawn)	none (no result: KCC2 mod, Mot1-301 SUMO)
COc1cc2c(cc1OC)C(COc1ccc([N+](=O)[O-])cc1)NCC2 (stereo not drawn)	none (no result: KCC2 mod)
Cc1cc(OCC(=O)NNC(=S)NC(=O)c2ccc(Br)o2)ccc1Cl	KCNQ1 act 33 (no result: KCC2 mod)
CCc1[nH]nc2c1C(c1ccc(Br)s1)C(C#N)=C(N)O2 (stereo not drawn)	KCC2 mod -4.4 (no result: AI-2 QS modul, KCNQ1 act, KCNQ1 inh, hERG protect)
Cn1c(=O)c2c(nc(N3CCCCCC3)n2CCSc2nc3ccccc3o2)n(C)c1=O	Mot1-301 SUMO 423
CN(CCCNC(=O)CCCOc1cc(=O)n(C)c2ccccc12)Cc1ccccc1	KCNQ1 act 8
CC(Oc1ccc(F)cc1)C(=O)Nc1ccccc1N1CCCCC1 (stereo not drawn)	KCNQ1 inh 6 (no result: KCC2 mod)
COCCn1c(SCC(=O)Nc2cccc(S(N)(=O)=O)c2)nc2cc(Cl)ccc2c1=O	none
CC(O)[C@@]1(O)CC[C@H]2[C@@H]3CC[C@H]4C[C@@H](O)CC[C@]4(C)C3=CC[C@@]21C (stereo partly drawn)	none (no result: KCC2 mod)
N#Cc1ccc(N=c2ssnc2Cl)cc1	Mot1-301 SUMO 303! (no result: KCC2 mod)
COc1ccc(/C=C(/C(=O)c2ccc(Cl)cc2Cl)n2cncn2)cc1	none (no result: Mot1-301 SUMO)
O=C(N/N=C/C1CC2C=CC1C2)c1ccccc1O (stereo not drawn)	none
CCc1cc2c(=O)n(-c3ccc(C)cc3)cnc2s1	none
CCOc1ccc(-n2c(SCC(N)=O)nc3c(c2=O)SCC3)cc1	none
CCOC(=O)c1c(-c2ccccc2Cl)csc1NC(=O)c1cc(S(=O)(=O)N2CCOCC2)ccc1C	none
O=C1CC(Cc2ccccc2)C(=O)N1CCCn1ccnc1 (stereo not drawn)	none
COc1ccc2cc(C(c3nnnn3C(C)(C)C)N3CCSCC3)c(=O)[nH]c2c1 (stereo not drawn)	none
CCOC(=O)c1ccc(NC(=O)c2nn(CC)cc2Br)cc1	Mot1-301 SUMO 349.1
O=C(NC(=S)N1CCCc2ccccc21)c1ccc(Br)cc1	KCC2 mod 72, KCNQ1 act 16, hERG protect 43
COc1ccc(NC(=O)CN2C(=O)NC(C)(c3ccccc3)C2=O)c(OC)c1 (stereo not drawn)	none (no result: KCC2 mod)
Cc1ccccc1OCCC(=O)OCC(=O)Nc1c(C)nn(-c2ccccc2)c1C	none (no result: KCC2 mod)
COc1ccc(NS(=O)(=O)c2ccc(C)cc2)c([N+](=O)[O-])c1	none
Cc1ccc(F)c(NC=C2C(=O)OC(C)(C)OC2=O)c1	none
Cc1cc(S(=O)(=O)c2ccc([N+](=O)[O-])cn2)ccc1Br	Mot1-301 SUMO 379 (no result: KCC2 mod)
COc1ccc(CNC(=O)CSc2ccc(Br)cc2)cc1OC	none
CCN1C(=O)/C(=C2\SC(=S)N(CC3CCCO3)C2=O)c2ccccc21 (stereo not drawn)	none (no result: AI-2 QS modul, Mot1-301 SUMO, KCNQ1 act, KCNQ1 inh, hERG protect)
CC/C(C)=N/Nc1cccc([N+](=O)[O-])c1	Mot1-301 SUMO 275
CN(C)CCCC1(O)c2ccccc2C=Cc2ccccc21	none
COc1ccccc1NC(=O)c1cnc(SCC(=O)NCC2CCCO2)n(C)c1=O (stereo not drawn)	none (no result: KCC2 mod)
CCC(NC(=O)C1(C)CC1(Br)Br)c1ccc(C)cc1 (stereo not drawn)	none
Cc1ccc(-c2[nH]nc3c2C(c2cccnc2)C(C#N)=C(N)O3)cc1 (stereo not drawn)	hERG protect 5.0
CCN1CCN(c2c(/C=C3\SC(=S)N(Cc4ccco4)C3=O)c(C)c(C#N)c(=O)n2C)CC1	KCNQ1 inh 7
O=C(COc1ccccc1Cl)NC(=S)Nc1ccccc1N1CCCC1	KCNQ1 act 7, hERG protect 8.5 (no result: KCC2 mod)
Cc1sc(NC(=O)CN(C(=O)c2ccccc2F)C2CCCC2)c(C(N)=O)c1C	none (no result: KCC2 mod)
CC(C)C(=O)Nc1ccc2c(c1)Cc1cc(NC(=O)C(C)C)ccc1-2	hERG protect 6.0 (no result: KCC2 mod)
O=C(COc1ccccc1)NC(=S)N1CCc2ccccc21	KCC2 mod 56, KCNQ1 act 10, hERG protect 4.9
CC(C)=CCc1c(O)c(CC=C(C)C)c2c(c1O)C(=O)CC(c1ccc(O)cc1)O2 (stereo not drawn)	KCNQ1 inh 8
O=C1S/C(=C\c2ccc(O)c([N+](=O)[O-])c2)C(=O)N1c1ccccc1Cl	KCC2 mod -3.5, KCNQ1 inh 10
O=C(Cn1nc(C(=O)O)c2ccccc2c1=O)Nc1ccc(Cl)c(S(=O)(=O)N2CCOCC2)c1	none (no result: AI-2 QS modul, KCC2 mod, KCNQ1 act, KCNQ1 inh, hERG protect)
O=c1cc(N2CCCCC2)c(-c2ccccc2)nn1Cc1c(Cl)cccc1Cl	KCNQ1 inh 9
CCCOc1ccc2c(c1)C(=NN=C(N)N)c1cc(OCCC)ccc1-2	Mot1-301 SUMO 286.2 (no result: KCC2 mod)
COC(=O)c1cccc(NC(=O)c2cccnc2C(=O)O)c1C	none
O=C(Nc1cc(-c2ccccc2)sc1C(=O)O)c1cccc(F)c1	KCNQ1 inh 6 (no result: KCC2 mod)
CCCC(=O)Nc1nc(-c2ccccc2)ns1	none
N#C/C(=C(/O)c1ccc2c(c1)OCO2)c1nc2cc(C(F)(F)F)ccc2s1	KCNQ1 inh 11 (no result: KCC2 mod)
O=C(Nc1cccc(Cl)c1)N(CCN1CCOCC1)Cc1ccccc1F	none
CC(C)COC(=O)NCCCOC(=O)Nc1ccccc1	none (no result: KCC2 mod)
